# Experiments:
# D(2) dopamine receptor = D(2) dopamine receptor (Homo sapiens, UniProt P14416); experiment: Displacement of [3H]NMSP from human dopamine D2S receptor expressed in CHO cell membrane incubated for 1 hr by scintillation counting method; format: cell membranes
# Outline: (§1)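 Competition binding: [3H]-LSD displacement for 5-HT6 and [3H]-NMSP displacement for D2. Eight compound concentrations, 5 × 10^-6 to 5 × 10^-13 M, each tested in triplicate. Affinity is reported as Ki.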
# [1] = Passive permeability of compound after 4 hrs by sink-PAMPA assay; format: ADME; conditions: read-out: permeability
# Cytochrome P450 3A4 = Cytochrome P450 3A4 (Homo sapiens, UniProt P08684); experiment: Inhibition of human recombinant CYP3A4 using 7-benzyloxy-trifluoromethylcoumarin as substrate incubated for 30 mins by fluorescence analysis in presence of NADPH; format: ADME
# Cytochrome P450 2D6 = Cytochrome P450 2D6 (Homo sapiens, UniProt P10635); experiment: Inhibition of human recombinant CYP2D6 using AMMC as substrate incubated for 45 mins by fluorescence analysis in presence of NADPH; format: ADME
# [2] = Intrinsic clearance in human liver microsomes at 1 uM by UPLC-MS analysis in presence of NADPH and UDPGA; format: ADME; conditions: read-out: CLH
# [3] = Intrinsic clearance in mouse liver microsomes at 1 uM by UPLC-MS analysis in presence of NADPH and UDPGA; format: ADME; conditions: read-out: CLH
# [4] = Intrinsic clearance in rat liver microsomes at 1 uM by UPLC-MS analysis in presence of NADPH and UDPGA; format: ADME; conditions: read-out: CLH
# [5] = target: Voltage-gated inwardly rectifying potassium channel KCNH2 (Homo sapiens, UniProt Q12809); experiment: Inhibition of human ERG1 expressed in CHO cells by whole cell patch clamp electrophysiology method
# [6] = Kinetic solubility in sorensen buffer at pH 7.4 incubated for 1 hr by UV-Visible spectrophotometry; format: physicochemical; conditions: read-out: Kinetic_solubility
# [7] = Cmax in CD1 mouse plasma at 3 mg/kg, po as single dose after 0.083 to 6 hrs by LC-MS/MS analysis; format: ADME, organism-based; set-up: dose 3 mg/kg, route oral
# [8] = Tmax in CD1 mouse plasma at 3 mg/kg, po as single dose by LC-MS/MS analysis; format: ADME, organism-based
# [9] = AUClast in CD1 mouse plasma at 3 mg/kg, po as single dose after 0.083 to 6 hrs by LC-MS/MS analysis; format: ADME, organism-based; set-up: dose 3 mg/kg, time upper 6 hr, time lower 0.083 hr, route oral
# [10] = Cmax in CD1 mouse plasma at 10 mg/kg, po as single dose after 0.083 to 6 hrs by LC-MS/MS analysis; format: ADME, organism-based; set-up: dose 10 mg/kg, route oral
# [11] = Tmax in CD1 mouse plasma at 10 mg/kg, po as single dose by LC-MS/MS analysis; format: ADME, organism-based
# [12] = AUClast in CD1 mouse plasma at 10 mg/kg, po as single dose after 0.083 to 6 hrs by LC-MS/MS analysis; format: ADME, organism-based; set-up: time upper 6 hr, time lower 0.083 hr, dose 10 mg/kg, route oral
# [13] = Cmax in CD1 mouse plasma at 3 mg/kg, sc after 0.083 to 6 hrs by LC-MS/MS analysis; format: ADME, organism-based; set-up: dose 3 mg/kg, route subcutaneous
# [14] = Tmax in CD1 mouse plasma at 3 mg/kg, sc by LC-MS/MS analysis; format: ADME, organism-based
# [15] = AUClast in CD1 mouse plasma at 3 mg/kg, sc after 0.083 to 6 hrs by LC-MS/MS analysis; format: ADME, organism-based; set-up: time lower 0.083 hr, dose 3 mg/kg, time upper 6 hr, route subcutaneous
# [16] = Cmax in CD1 mouse plasma at 10 mg/kg, sc after 0.083 to 6 hrs by LC-MS/MS analysis; format: ADME, organism-based; set-up: dose 10 mg/kg, route subcutaneous
# [17] = Tmax in CD1 mouse plasma at 10 mg/kg, sc by LC-MS/MS analysis; format: ADME, organism-based
# [18] = AUClast in CD1 mouse plasma at 10 mg/kg, sc after 0.083 to 6 hrs by LC-MS/MS analysis; format: ADME, organism-based; set-up: time 0.083-6 hr, dose 10 mg/kg, route subcutaneous
# Brain [19] = experiment: Cmax in CD1 mouse brain at 3 mg/kg, po as single dose after 6 hrs by LC-MS/MS analysis; format: ADME, organism-based; set-up: dose 3 mg/kg, route oral; conditions: in vivo, BLD = below limit of detection
# Brain [20] = experiment: Tmax in CD1 mouse brain at 3 mg/kg, po as single dose by LC-MS/MS analysis; format: ADME, organism-based; conditions: in vivo, BLD = below limit of detection
# [21] = Cmax in CD1 mouse brain at 10 mg/kg, po as single dose after 6 hrs by LC-MS/MS analysis; format: ADME, organism-based; set-up: dose 10 mg/kg, route oral
# [22] = Tmax in CD1 mouse brain at 10 mg/kg, po as single dose by LC-MS/MS analysis; format: ADME, organism-based
# [23] = AUClast in CD1 mouse brain at 10 mg/kg, po as single dose after 6 hrs by LC-MS/MS analysis; format: ADME, organism-based; set-up: time < 6 hr, dose 10 mg/kg, route oral
# [24] = Cmax in CD1 mouse brain at 3 mg/kg, sc after 6 hrs by LC-MS/MS analysis; format: ADME, organism-based; set-up: dose 3 mg/kg, route subcutaneous
# [25] = Tmax in CD1 mouse brain at 3 mg/kg, sc by LC-MS/MS analysis; format: ADME, organism-based
# [26] = AUClast in CD1 mouse brain at 3 mg/kg, sc after 6 hrs by LC-MS/MS analysis; format: ADME, organism-based; set-up: time < 6 hr, dose 3 mg/kg, route subcutaneous
# [27] = Cmax in CD1 mouse brain at 10 mg/kg, sc after 6 hrs by LC-MS/MS analysis; format: ADME, organism-based; set-up: dose 10 mg/kg, route subcutaneous
# [28] = Tmax in CD1 mouse brain at 10 mg/kg, sc by LC-MS/MS analysis; format: ADME, organism-based
# [29] = AUClast in CD1 mouse brain at 10 mg/kg, sc after 6 hrs by LC-MS/MS analysis; format: ADME, organism-based; set-up: dose 10 mg/kg, time < 6 hr, route subcutaneous
# [30] = Cmax in CD1 mouse liver at 3 mg/kg, po as single dose after 6 hrs by LC-MS/MS analysis; format: ADME, organism-based; set-up: dose 3 mg/kg, route oral
# [31] = Tmax in CD1 mouse liver at 3 mg/kg, po as single dose by LC-MS/MS analysis; format: ADME, organism-based
# [32] = AUClast in CD1 mouse liver at 3 mg/kg, po as single dose after 6 hrs by LC-MS/MS analysis; format: ADME, organism-based; set-up: dose 3 mg/kg, time < 6 hr, route oral
# [33] = Cmax in CD1 mouse liver at 10 mg/kg, po as single dose after 6 hrs by LC-MS/MS analysis; format: ADME, organism-based; set-up: dose 10 mg/kg, route oral
# [34] = Tmax in CD1 mouse liver at 10 mg/kg, po as single dose by LC-MS/MS analysis; format: ADME, organism-based
# [35] = AUClast in CD1 mouse liver at 10 mg/kg, po as single dose after 6 hrs by LC-MS/MS analysis; format: ADME, organism-based; set-up: dose 10 mg/kg, time < 6 hr, route oral
# [36] = Cmax in CD1 mouse liver at 3 mg/kg, sc after 6 hrs by LC-MS/MS analysis; format: ADME, organism-based; set-up: dose 3 mg/kg, route subcutaneous
# [37] = Tmax in CD1 mouse liver at 3 mg/kg, sc by LC-MS/MS analysis; format: ADME, organism-based
# [38] = AUClast in CD1 mouse liver at 3 mg/kg, sc after 6 hrs by LC-MS/MS analysis; format: ADME, organism-based; set-up: time < 6 hr, dose 3 mg/kg, route subcutaneous
# [39] = Cmax in CD1 mouse liver at 10 mg/kg, sc after 6 hrs by LC-MS/MS analysis; format: ADME, organism-based; set-up: dose 10 mg/kg, route subcutaneous
# [40] = Tmax in CD1 mouse liver at 10 mg/kg, sc by LC-MS/MS analysis; format: ADME, organism-based
# [41] = AUClast in CD1 mouse liver at 10 mg/kg, sc after 6 hrs by LC-MS/MS analysis; format: ADME, organism-based; set-up: dose 10 mg/kg, time < 6 hr, route subcutaneous
# [42] = Ratio of drug level in brain to plasma in CD1 mouse at 3 mg/kg, po as single dose by LC-MS/MS analysis; format: ADME, organism-based; conditions: BLD = below limit of detection
# [43] = Ratio of drug level in brain to plasma in CD1 mouse at 10 mg/kg, po as single dose by LC-MS/MS analysis; format: ADME, organism-based; conditions: read-out: BPR
# [44] = Ratio of drug level in brain to plasma in CD1 mouse at 3 mg/kg, sc by LC-MS/MS analysis; format: ADME, organism-based; conditions: read-out: BPR
# [45] = Ratio of drug level in brain to plasma in CD1 mouse at 10 mg/kg, sc by LC-MS/MS analysis; format: ADME, organism-based; conditions: read-out: BPR
# [46] = Ratio of drug level in liver to plasma in CD1 mouse at 3 mg/kg, po as single dose by LC-MS/MS analysis; format: ADME, organism-based
# [47] = Ratio of drug level in liver to plasma in CD1 mouse at 10 mg/kg, po as single dose by LC-MS/MS analysis; format: ADME, organism-based
# [48] = Ratio of drug level in liver to plasma in CD1 mouse at 3 mg/kg, sc by LC-MS/MS analysis; format: ADME, organism-based
# [49] = Ratio of drug level in liver to plasma in CD1 mouse at 10 mg/kg, sc by LC-MS/MS analysis; format: ADME, organism-based
# [50] = target: 5-hydroxytryptamine receptor 6 (Homo sapiens, UniProt P50406); experiment: Displacement of [3H]LSD from human 5HT6 receptor in HEK293 cell membrane incubated for 1 hr by scintillation counting method; format: cell membranes; outline: as §1
# 5-hydroxytryptamine receptor 6, sequence (P50406 whole entry): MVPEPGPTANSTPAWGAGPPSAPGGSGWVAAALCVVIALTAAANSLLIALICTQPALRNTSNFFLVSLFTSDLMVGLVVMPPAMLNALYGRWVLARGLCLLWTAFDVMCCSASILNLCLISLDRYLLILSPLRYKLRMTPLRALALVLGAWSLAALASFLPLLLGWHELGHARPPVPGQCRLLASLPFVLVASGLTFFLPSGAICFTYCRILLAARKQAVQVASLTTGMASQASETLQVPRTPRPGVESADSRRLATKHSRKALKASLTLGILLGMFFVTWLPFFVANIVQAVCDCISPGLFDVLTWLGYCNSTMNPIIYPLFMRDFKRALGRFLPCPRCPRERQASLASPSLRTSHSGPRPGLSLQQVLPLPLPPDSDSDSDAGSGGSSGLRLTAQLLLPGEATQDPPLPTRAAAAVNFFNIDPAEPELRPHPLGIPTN
# D(2) dopamine receptor, sequence (P14416 whole entry): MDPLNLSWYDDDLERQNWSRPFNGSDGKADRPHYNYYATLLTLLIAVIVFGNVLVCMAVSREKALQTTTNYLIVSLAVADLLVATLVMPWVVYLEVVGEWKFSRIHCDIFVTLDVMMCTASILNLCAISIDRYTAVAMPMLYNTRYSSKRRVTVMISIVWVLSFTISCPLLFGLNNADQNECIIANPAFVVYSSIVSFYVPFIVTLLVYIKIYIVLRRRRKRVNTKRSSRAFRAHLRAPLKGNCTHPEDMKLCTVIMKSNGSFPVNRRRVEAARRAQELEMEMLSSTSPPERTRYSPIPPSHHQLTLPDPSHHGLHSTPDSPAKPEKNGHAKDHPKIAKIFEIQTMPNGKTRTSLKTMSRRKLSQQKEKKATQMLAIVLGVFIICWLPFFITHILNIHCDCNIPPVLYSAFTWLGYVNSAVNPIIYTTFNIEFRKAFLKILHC
# Cytochrome P450 2D6, sequence (P10635 whole entry): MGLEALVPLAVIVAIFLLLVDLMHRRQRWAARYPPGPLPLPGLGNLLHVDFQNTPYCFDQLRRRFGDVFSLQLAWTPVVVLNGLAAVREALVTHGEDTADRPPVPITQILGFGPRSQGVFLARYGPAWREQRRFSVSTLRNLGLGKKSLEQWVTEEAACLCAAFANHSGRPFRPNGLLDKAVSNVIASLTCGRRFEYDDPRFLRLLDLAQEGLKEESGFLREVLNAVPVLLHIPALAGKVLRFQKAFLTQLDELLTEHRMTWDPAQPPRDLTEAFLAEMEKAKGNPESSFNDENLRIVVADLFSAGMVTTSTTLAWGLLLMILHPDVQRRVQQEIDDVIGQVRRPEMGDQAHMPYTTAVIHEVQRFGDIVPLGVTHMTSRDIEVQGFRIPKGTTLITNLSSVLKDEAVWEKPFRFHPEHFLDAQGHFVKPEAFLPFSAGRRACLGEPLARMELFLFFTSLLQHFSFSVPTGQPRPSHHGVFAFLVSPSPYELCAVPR
# Voltage-gated inwardly rectifying potassium channel KCNH2, sequence (Q12809 whole entry): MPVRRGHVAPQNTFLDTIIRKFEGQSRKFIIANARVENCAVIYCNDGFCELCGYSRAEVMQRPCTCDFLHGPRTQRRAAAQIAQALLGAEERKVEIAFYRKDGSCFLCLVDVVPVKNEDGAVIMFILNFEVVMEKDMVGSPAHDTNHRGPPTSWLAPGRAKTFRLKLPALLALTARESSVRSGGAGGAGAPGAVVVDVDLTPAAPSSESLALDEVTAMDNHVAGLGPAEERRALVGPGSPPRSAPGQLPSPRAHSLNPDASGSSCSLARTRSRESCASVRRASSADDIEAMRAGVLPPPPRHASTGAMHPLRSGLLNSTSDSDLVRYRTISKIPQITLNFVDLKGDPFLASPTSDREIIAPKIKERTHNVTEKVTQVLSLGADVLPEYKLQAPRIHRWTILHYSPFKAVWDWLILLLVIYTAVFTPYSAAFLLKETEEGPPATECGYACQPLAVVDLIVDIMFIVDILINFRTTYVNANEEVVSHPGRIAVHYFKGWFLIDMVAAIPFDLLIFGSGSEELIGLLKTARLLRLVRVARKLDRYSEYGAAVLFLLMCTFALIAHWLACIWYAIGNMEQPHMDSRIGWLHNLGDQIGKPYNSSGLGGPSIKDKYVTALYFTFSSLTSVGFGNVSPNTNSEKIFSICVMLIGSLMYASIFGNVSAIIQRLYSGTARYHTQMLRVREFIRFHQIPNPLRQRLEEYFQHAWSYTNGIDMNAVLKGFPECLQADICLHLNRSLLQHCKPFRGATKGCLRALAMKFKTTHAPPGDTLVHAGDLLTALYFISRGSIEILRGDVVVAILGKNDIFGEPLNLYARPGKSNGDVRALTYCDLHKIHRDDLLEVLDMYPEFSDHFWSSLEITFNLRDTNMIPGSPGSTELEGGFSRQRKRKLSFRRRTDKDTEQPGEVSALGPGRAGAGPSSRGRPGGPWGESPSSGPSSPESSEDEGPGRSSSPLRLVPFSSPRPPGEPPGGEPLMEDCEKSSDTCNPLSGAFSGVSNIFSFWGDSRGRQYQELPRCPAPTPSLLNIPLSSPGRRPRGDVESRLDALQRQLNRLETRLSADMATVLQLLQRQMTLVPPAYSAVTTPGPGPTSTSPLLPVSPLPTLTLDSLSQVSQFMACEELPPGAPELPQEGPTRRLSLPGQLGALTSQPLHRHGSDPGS
# Cytochrome P450 3A4, sequence (P08684 whole entry): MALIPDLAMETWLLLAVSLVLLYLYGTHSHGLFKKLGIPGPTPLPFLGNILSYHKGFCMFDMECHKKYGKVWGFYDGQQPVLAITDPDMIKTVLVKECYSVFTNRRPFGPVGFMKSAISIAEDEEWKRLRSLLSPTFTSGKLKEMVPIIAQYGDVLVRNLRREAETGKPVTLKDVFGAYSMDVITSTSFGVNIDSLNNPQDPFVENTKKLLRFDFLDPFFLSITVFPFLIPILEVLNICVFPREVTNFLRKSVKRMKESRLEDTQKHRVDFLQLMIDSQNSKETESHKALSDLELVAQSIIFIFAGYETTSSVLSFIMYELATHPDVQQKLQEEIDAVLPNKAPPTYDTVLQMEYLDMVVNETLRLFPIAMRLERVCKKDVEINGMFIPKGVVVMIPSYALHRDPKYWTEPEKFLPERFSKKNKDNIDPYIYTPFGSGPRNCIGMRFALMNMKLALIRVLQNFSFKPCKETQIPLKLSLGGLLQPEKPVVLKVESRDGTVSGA
compound,measurement,setting,value
CC(C)CS(=O)(=O)n1ccc2c(-c3ccc(C(F)(F)F)cc3)cc(N3CCN(C)CC3)nc21,Ki,D(2) dopamine receptor,0.367 µM
same,Papp at 4 h,[1],537 nm/s
same,IC50,Cytochrome P450 3A4,1.1 µM
same,IC50,Cytochrome P450 2D6,3.3 µM
same,microsomal CLint at 1 µM,[2],20 µL/min/mg
same,microsomal CLint at 1 µM,[3],63 µL/min/mg
same,microsomal CLint at 1 µM,[4],55 µL/min/mg
same,IC50,[5],2.1 µM
same,solubility kinetic at 1 h,[6],8 µg/mL
same,Cmax,[7],0.003 µg/mL
same,Tmax,[8],1 h
same,AUC(0-t),[9],0.013 µg·h/mL
same,Cmax,[10],0.017 µg/mL
same,Tmax,[11],6 h
same,AUC(0-t),[12],0.097 µg·h/mL
same,Cmax,[13],0.018 µg/mL
same,Tmax,[14],1 h
same,AUC(0-t),[15],0.09 µg·h/mL
same,Cmax,[16],0.044 µg/mL
same,Tmax,[17],1 h
same,AUC(0-t),[18],0.208 µg·h/mL
same,Cmax,Brain [19],BLD
same,Tmax,Brain [20],BLD
same,Cmax,[21],0.026 µg/mL
same,Tmax,[22],6 h
same,AUC(0-t) at 6 h,[23],0.134 µg·h/mL
same,Cmax,[24],0.016 µg/mL
same,Tmax,[25],6 h
same,AUC(0-t) at 6 h,[26],0.079 µg·h/mL
same,Cmax,[27],0.036 µg/mL
same,Tmax,[28],6 h
same,AUC(0-t) at 6 h,[29],0.161 µg·h/mL
same,Cmax,[30],0.11 µg/mL
same,Tmax,[31],0.25 h
same,AUC(0-t) at 6 h,[32],0.26 µg·h/mL
same,Cmax,[33],0.74 µg/mL
same,Tmax,[34],0.5 h
same,AUC(0-t) at 6 h,[35],2.97 µg·h/mL
same,Cmax,[36],0.043 µg/mL
same,Tmax,[37],1 h
same,AUC(0-t) at 6 h,[38],0.241 µg·h/mL
same,Cmax,[39],0.142 µg/mL
same,Tmax,[40],1 h
same,AUC(0-t) at 6 h,[41],0.687 µg·h/mL
same,BPR,[42],BLD
same,Kp,[43],1.4
same,Kp,[44],0.9
same,Kp,[45],0.8
same,Kp,[46],19.5
same,Kp,[47],30.7
same,Kp,[48],2.7
same,Kp,[49],3.3
same,Ki,[50],0.004 µM
